Assay results: ChEMBL document CHEMBL4014311, “Discovery of a Hepatitis C Virus NS5B Replicase Palm Site Allosteric Inhibitor (BMS-929075) Advanced to Phase 1 Clinical Studies” (J Med Chem, 2017); call rule not given here

Columns and labels:
[1] = Half life in dog liver microsomes; format: ADME, Canis lupus familiaris, microsome
[2] = Aqueous solubility of compound; format: physicochemical; details: buffer
[3] = AUC in Sprague-Dawley rat at 6 mg/kg, po administered via gavage by LC/MS/MS analysis; format: ADME, organism-based; details: in vivo
Method in brief: (§1)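 Rats were fasted overnight with free access to water, then dosed by gastric gavage with an […] solution in 90:10 PEG-400/ethanol (v/v), n = 3 per group. EDTA plasma was sampled predose and at 15, 30, 45, 60 min and 2, 4, 6, 8, 24 h, then assayed by LC/MS/MS. Parameters come from noncompartmental analysis: Cmax observed directly, AUC by linear/log trapezoidal summation, F as dose-normalized PO/IV AUC ratio.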

[4] = Drug uptake in Sprague-Dawley rat liver at 6 mg/kg, po via gavage after 6 hrs by LC-MS/MS analysis; format: ADME, organism-based; details: read-out: Drug uptake
Method in brief: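 Fasted rats were dosed orally in 90:10 PEG-400/ethanol; 6 h livers came from satellite animals. In the screening variant, n = 2 and plasma was taken to 6 h with livers at the terminal point. Livers were rinsed, blotted, weighed and homogenized in 2 volumes of 80% acetonitrile in HBSS per gram, then centrifuged. Supernatant and plasma were analysed by LC/MS/MS.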

[5] = Oral bioavailability in Sprague-Dawley rat at 6 mg/kg by LC/MS/MS analysis; format: ADME, organism-based; details: in vivo; method in brief: as §1
[6] = Tmax in Sprague-Dawley rat at 6 mg/kg, po administered via gavage using docusate sodium/methocel/water formulation by LC/MS/MS analysis; format: ADME, organism-based; details: in vivo
Method in brief: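 Fasted rats gavaged at 6 mg/kg with a spray-dried dispersion suspension (10% w/w drug loading in 0.02:0.5:99.48 docusate/methocel/water). Serial plasma samples predose and at 15, 30, 45, 60 min and 2, 4, 6, 8, 24 h; n = 3. Plasma analyzed by LC/MS/MS. Tmax read directly from observed concentrations.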

Hepatitis C virus [7] = experiment: Antiviral activity against HCV genotype 1b infected in human HuH7 cells after 3 days by luciferase reporter assay; format: functional, cell-based, Hepacivirus hominis; details: Hepatitis C virus, genotype 1b, Huh-7, 72 h; read-out: EC50
Hepatitis C virus [8] = experiment: Ratio of EC50 for HCV genotype 1b infected in human HuH7 cells in presence of 40% human serum to EC50 for HCV genotype-1b infected in human HuH7 cells; format: functional, Hepacivirus hominis
Cytochrome P450 2C8 = target: T1, Cytochrome P450 2C8 (Homo sapiens, UniProt P10632); experiment: Inhibition of microsomal CYP2C8 (unknown origin); format: ADME
T1 sequence (P10632 whole entry): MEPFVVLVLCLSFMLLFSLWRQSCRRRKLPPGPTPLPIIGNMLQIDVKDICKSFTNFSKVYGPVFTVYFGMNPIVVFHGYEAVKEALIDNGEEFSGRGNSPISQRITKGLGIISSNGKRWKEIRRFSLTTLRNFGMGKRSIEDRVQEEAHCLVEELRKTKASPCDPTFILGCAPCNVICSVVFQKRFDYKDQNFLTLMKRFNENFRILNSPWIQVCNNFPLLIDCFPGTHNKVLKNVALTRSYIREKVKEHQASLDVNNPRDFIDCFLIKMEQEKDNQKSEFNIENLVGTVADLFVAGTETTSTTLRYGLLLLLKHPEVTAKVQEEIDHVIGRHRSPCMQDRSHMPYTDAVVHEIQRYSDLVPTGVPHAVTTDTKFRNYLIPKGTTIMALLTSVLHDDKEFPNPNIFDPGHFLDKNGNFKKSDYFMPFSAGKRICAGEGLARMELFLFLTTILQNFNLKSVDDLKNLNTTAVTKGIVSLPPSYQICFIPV

[9] = Cytotoxicity against human HuH7 cells after 3 days by CellTiter-Blue assay; format: cell-based, Huh-7
Hepatitis C virus [10] = experiment: Antiviral activity against HCV genotype 1a infected in human HuH7 cells after 3 days by luciferase reporter assay; format: functional, cell-based, Hepacivirus hominis, subtype 1a; details: Hepatitis C virus, subtype 1a, Huh-7, 72 h; read-out: EC50
[11] = Protein binding in rat serum; format: ADME, cell-free; details: read-out: PB (converted)
[12] = Cytotoxicity against human HepG2 cells; format: cell-based
Canis familiaris = experiment: Toxicity in dog up to 100 mg/kg, po administered as single dose measured up to 2 weeks; format: organism-based, Canis lupus familiaris; details: in vivo, 336 h
Rattus norvegicus = experiment: Toxicity in rat up to 100 mg/kg, po administered as single dose measured up to 2 weeks; format: organism-based; details: in vivo, 336 h
[13] = Half life in rat liver microsomes; format: ADME, microsome
[14] = Protein binding in human serum; format: ADME, cell-free; details: read-out: PB (converted)
Hepatitis C virus [15] = experiment: Ratio of EC50 for HCV genotype 1a infected in human HuH7 cells in presence of 40% human serum to EC50 for HCV genotype 1a infected in human HuH7 cells; format: functional, Hepacivirus hominis, subtype 1a
[16] = Ratio of drug uptake in Sprague-Dawley rat liver to plasma at 6 mg/kg, po administered via gavage after 24 hrs by LC/MS/MS analysis; format: ADME, organism-based
Method in brief: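 Rats fasted overnight, then dosed by gavage at 6 mg/kg in 90:10 PEG-400/ethanol (v/v). Plasma sampled serially from cannula into EDTA tubes predose and at 15, 30, 45, 60 min and 2, 4, 6, 8, 24 h; n = 3. Livers removed at 6 h (satellite animals) and 24 h, homogenized in 80% acetonitrile/HBSS, assayed by LC/MS/MS. Tmax taken directly from observed data.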

Hepatitis C virus [17] = experiment: Antiviral activity against HCV genotype 4a infected in human HuH7 cells after 3 days by luciferase reporter assay; format: functional, cell-based, Hepacivirus hominis; details: Huh-7, 72 h
Cytochrome P450 3A4 = Cytochrome P450 3A4 (Homo sapiens, UniProt P08684); experiment: Inhibition of microsomal CYP3A4 (unknown origin); format: ADME
Chain of Cytochrome P450 3A4 (P08684 whole entry): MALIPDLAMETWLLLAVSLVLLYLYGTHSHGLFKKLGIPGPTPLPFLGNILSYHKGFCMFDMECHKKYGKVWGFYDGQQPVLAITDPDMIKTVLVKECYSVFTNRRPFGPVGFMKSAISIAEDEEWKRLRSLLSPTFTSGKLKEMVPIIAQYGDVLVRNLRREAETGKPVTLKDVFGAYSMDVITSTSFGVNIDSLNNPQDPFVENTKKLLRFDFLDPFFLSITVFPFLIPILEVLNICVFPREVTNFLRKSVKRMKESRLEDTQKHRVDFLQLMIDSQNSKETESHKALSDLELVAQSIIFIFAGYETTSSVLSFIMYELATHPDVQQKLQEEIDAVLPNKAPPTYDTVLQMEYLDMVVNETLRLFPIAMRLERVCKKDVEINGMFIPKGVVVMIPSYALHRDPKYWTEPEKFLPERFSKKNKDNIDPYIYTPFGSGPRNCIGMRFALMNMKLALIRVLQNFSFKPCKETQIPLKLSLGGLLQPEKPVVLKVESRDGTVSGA

[18] = Cmax in Sprague-Dawley rat at 6 mg/kg, po administered via gavage by LC/MS/MS analysis; format: ADME, organism-based; set-up: dose 6 mg/kg, route oral; details: in vivo; method in brief: as §1
[19] = AUC in Sprague-Dawley rat at 6 mg/kg, po administered via gavage using docusate sodium/methocel/water formulation by LC/MS/MS analysis; format: ADME, organism-based; details: in vivo
Method in brief: (§2)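 Rats were fasted overnight and gavaged with a suspension of spray-dried dispersion (10% w/w drug loading in 0.02:0.5:99.48 docusate/methocel/water), n = 3 per group. Serial EDTA plasma was taken predose to 24 h and assayed by LC/MS/MS. Analysis was noncompartmental: Cmax observed, AUC by linear/log trapezoids, F from dose-normalized PO versus IV AUC.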

[20] = target: Voltage-gated inwardly rectifying potassium channel KCNH2 (Homo sapiens, UniProt Q12809); experiment: Inhibition of human ERG by patch clamp assay
Chain of Voltage-gated inwardly rectifying potassium channel KCNH2 (Q12809 whole entry): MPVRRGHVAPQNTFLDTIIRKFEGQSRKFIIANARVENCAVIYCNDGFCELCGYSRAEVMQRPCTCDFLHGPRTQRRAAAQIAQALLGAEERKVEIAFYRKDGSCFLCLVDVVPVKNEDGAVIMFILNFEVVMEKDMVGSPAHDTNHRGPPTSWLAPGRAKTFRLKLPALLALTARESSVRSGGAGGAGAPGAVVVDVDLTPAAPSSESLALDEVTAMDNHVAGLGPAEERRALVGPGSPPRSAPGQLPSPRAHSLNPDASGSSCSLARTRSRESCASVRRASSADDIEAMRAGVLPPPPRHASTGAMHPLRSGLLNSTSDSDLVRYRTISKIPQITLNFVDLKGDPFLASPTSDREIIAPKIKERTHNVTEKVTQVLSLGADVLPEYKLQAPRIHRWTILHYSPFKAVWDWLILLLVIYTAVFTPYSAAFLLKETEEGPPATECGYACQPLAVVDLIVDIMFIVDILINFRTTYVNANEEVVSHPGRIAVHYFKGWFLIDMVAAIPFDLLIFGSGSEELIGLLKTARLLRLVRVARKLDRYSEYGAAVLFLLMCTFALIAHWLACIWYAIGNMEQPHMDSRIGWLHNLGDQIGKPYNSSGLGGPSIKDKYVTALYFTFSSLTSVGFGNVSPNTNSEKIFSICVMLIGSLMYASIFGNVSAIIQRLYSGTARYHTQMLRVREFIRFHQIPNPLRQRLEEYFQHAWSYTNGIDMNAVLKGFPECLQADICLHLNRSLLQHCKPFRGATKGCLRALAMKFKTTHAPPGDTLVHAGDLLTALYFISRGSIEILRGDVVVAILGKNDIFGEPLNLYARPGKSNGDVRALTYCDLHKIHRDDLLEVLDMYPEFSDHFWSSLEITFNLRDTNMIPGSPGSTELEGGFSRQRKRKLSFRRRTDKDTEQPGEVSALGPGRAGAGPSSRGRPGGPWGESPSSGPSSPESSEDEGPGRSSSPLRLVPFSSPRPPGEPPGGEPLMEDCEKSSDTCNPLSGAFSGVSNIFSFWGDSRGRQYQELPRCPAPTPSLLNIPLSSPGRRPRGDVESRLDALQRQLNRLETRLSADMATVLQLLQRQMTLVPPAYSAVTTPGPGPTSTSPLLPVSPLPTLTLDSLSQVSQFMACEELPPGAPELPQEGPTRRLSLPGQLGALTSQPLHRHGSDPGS

[21] = target: Sodium channel protein type 5 subunit alpha (Homo sapiens, UniProt Q14524); experiment: Inhibition of Nav1.5 (unknown origin)
Chain of Sodium channel protein type 5 subunit alpha (Q14524 whole entry): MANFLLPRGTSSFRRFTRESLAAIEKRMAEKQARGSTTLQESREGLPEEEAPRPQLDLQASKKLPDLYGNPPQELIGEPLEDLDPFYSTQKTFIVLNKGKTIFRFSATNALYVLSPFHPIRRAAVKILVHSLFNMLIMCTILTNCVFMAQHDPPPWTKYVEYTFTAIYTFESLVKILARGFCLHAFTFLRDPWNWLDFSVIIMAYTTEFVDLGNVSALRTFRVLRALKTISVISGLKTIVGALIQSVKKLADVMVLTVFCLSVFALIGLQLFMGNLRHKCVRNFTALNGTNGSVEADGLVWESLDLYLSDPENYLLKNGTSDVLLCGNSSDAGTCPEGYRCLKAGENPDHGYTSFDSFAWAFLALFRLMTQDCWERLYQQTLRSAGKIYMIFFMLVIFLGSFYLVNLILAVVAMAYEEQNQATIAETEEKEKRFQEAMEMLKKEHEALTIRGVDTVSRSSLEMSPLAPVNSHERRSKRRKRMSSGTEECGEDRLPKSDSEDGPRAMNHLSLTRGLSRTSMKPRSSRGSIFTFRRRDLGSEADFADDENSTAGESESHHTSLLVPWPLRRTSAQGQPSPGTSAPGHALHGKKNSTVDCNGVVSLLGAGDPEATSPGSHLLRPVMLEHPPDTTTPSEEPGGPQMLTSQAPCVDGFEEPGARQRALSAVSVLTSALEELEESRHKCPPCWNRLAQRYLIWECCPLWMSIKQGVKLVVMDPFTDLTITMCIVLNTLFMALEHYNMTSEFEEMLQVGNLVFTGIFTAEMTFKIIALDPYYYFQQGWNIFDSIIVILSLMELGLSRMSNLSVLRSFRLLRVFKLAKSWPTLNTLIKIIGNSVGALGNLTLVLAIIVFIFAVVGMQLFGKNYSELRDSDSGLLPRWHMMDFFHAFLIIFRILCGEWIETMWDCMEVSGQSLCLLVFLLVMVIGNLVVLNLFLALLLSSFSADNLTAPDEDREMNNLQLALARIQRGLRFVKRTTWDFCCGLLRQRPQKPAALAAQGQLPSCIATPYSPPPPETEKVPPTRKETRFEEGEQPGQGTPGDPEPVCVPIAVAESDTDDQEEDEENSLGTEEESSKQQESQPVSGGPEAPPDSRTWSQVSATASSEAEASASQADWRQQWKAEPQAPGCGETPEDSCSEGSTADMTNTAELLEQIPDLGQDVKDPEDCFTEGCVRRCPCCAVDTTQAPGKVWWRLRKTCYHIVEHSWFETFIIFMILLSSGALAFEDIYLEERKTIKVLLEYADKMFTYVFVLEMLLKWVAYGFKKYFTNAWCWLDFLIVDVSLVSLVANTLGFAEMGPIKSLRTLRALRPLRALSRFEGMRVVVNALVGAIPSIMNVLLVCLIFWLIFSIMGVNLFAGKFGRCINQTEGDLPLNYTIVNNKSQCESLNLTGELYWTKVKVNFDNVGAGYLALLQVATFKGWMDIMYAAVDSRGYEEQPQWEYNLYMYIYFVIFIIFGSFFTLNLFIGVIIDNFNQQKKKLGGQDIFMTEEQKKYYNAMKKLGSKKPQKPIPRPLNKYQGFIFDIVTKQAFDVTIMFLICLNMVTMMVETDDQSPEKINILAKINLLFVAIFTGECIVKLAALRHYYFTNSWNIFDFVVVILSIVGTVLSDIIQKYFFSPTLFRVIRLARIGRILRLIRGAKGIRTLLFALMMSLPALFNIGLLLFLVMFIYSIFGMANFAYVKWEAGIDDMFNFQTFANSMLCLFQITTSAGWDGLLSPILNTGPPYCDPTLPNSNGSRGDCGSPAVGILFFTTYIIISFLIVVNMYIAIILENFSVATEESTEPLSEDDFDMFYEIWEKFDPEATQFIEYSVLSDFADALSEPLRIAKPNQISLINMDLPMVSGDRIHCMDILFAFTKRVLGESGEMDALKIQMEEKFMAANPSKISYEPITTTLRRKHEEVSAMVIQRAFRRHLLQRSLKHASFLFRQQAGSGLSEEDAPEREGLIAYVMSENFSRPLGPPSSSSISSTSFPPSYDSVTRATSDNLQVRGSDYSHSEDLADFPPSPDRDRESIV

[22] = Protein binding in dog serum; format: ADME, cell-free, Canis lupus familiaris; details: read-out: PB (converted)
Homo sapiens = experiment: Toxicity in human up to 400 mg/day, po for 14 days; details: in vivo, 336 h
[23] = Protein binding in monkey serum; format: ADME, cell-free, Macaca mulatta; details: rhesus monkey, read-out: PB (converted)
[24] = Oral bioavailability in Sprague-Dawley rat at 6 mg/kg using docusate sodium/methocel/water formulation by LC/MS/MS analysis; format: ADME, organism-based; details: in vivo; method in brief: as §2

CNC(=O)c1c(-c2ccc(F)cc2)oc2ccc(-c3cc(C(=O)NC4(c5ncccn5)CC4)ccc3C)c(F)c12 [BMS-929075]
half-life [1]: > 2 h
solubility [2]: < 1 µg/mL
AUC [3]: 54.5 µM·h
concentration at 6 h [4]: 15.1 µM
bioavailability [5]: 48%
Tmax [6]: 4 h
EC50 (Hepatitis C virus [7]): 0.004 µM
Ratio EC50 (Hepatitis C virus [8]): 5.5
IC50 (Cytochrome P450 2C8): 6.7 µM
CC50 at 72 h [9]: 60 µM
EC50 (Hepatitis C virus [10]): 0.009 µM
fraction unbound [11]: 0.003
CC50 [12]: > 12.5 µM
Activity (Canis familiaris): Non-Toxic
Activity (Rattus norvegicus): Non-Toxic
half-life [13]: > 2 h
fraction unbound [14]: 0.018
Ratio EC50 (Hepatitis C virus [15]): 5.5
Kp at 24 h [16]: 1.6
EC50 (Hepatitis C virus [17]): 0.003 µM
IC50 (Cytochrome P450 3A4): > 13 µM
Cmax [18]: 7.5 µM
AUC [19]: 140 µM·h
IC50 [20]: 18 µM
inhibition (INH) [21]: Not Active
fraction unbound [22]: 0.019
Activity (Homo sapiens): Non-Toxic
fraction unbound [23]: 0.028
bioavailability [24]: > 100%
